IMP-1 inhibitor = blocks Pseudomonas aeruginosa IMP-1 metallo-beta-lactamase. purified IMP-1, nitrocefin hydrolysis, epi-absorbance fluorescence. inhibition, % at 5.6 µM. 290,000 compounds, 0.45% hits;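 active = inhibition above the mean plus 3 SD of all compounds in the same screening run, cut at about 4.5% in these data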;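 note: 0% = IMP-1 with DMSO and 100% = DMSO wells lacking enzyme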
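System: Purified IMP-1 | Read-out basis: Percent enzyme inhibition | Controls: IMP-1 with DMSO as 0%, enzyme-free DMSO as 100% | Replicates: One well per compound | Doses: 5.6 µM nominal single concentration | Detection: Epi-absorbance fluorescence, 480 nm excitation, 530 nm emission | Incubation: 25 °C, 15 min preincubation, 25 min reaction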
NLRP3 yeast inh = blocks the NALP3 inflammasome reconstituted in yeast | Yeast reconstituted NLRP3/ASC/caspase-1, beta-gal luminescence, 24 h | inhibition, % at 10 µM | 330,000 compounds, 0.39% hits;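 active = inhibition of 50% or more; inactive = inhibition below 50%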;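 note: plate controls were induced DMSO wells for no effect and uninduced yeast grown without galactose for full effect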
Mot1-301 SUMO = inhibitors of SUMOylation pathway: yeast Mot1-301 growth rescue; S. cerevisiae Mot1-301 growth rescue, ATP luminescence, 38.5C; percent above DMSO median, 100 means doubled; growth rescue, % at 18.8 µM; 320,000 compounds, 1% hits;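 active = every valid replicate shows activation above 250% relative to neutral control wells; inactive = the rest, any valid replicate at or below 250%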;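 note: OY570 slx delta 5 strain wells were the positive control but not used for scaling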
VIM-2 inhibitor = blocks Pseudomonas aeruginosa VIM-2 metallo-beta-lactamase; AID 1527; 290,000 compounds, 0.89% hits; purified VIM-2, nitrocefin hydrolysis, epi-absorbance fluorescence; inhibition, % at 5.6 µM;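 active = inhibition above the mean of all tested compounds plus 3 SD, cutoff set per screening run, cut at about 7.5% in these data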;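 note: red hydrolysis product quenches plate fluorescence so inhibitors raise well fluorescence; 0% = enzyme with DMSO and 100% = DMSO without enzyme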
NALP1 yeast inh = inhibitors of NALP1 inflammasome in yeast; 280,000 compounds, 0.61% hits; AID 2071; inhibition, % at 10 µM; S. cerevisiae NALP1/ASC/caspase-1 growth, X-gal OD620, 72 h; in the data active = inhibition mostly above about 24%, no sharp cut-off; inactive = mostly below about 32%
PolyA inhibitor = yeast polyadenylation inhibition; AID 1875; S. cerevisiae SKY197-pL101 polyadenylation reporter, beta-gal luminescence; efflux-impaired pdr1/pdr3 knockout yeast; score 100 = 6 SD above DMSO; 300,000 compounds, 0.02% hits; activity score, % at 12 µM;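 active = lowest replicate activity score at least 50, where 100 means six control SD above control mean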;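 note: yeast exposed to compound for 9 h at 30 °C; higher score means more reporter readthrough which indicates perturbed polyadenylation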
Numbers without * were called inactive; / = no result shown. In the library only some 2.9% were active in any assay of this set; here they are far more common.

SMILES	IMP-1 inhibitor	NLRP3 yeast inh	Mot1-301 SUMO	VIM-2 inhibitor	NALP1 yeast inh	PolyA inhibitor
C/C(=N\NC(=S)Nc1ccccc1C)C1Cc2ccccc2C(=O)O1 (stereo not drawn)	-2	20	-16	0	-1	1
O=C(CSc1nnc(NC(=O)c2ccccc2)s1)NCC1CCCO1 (stereo not drawn)	-3	-3	-23	11*	12	15
CC(=O)N1N=C(c2ccc(Cl)cc2)CC1c1ccco1 (stereo not drawn)	-1	18	-19	9.9*	16	-6
O=C1C=CC(=O)N1CCCCCCN1C(=O)C=CC1=O	-6	/	160	2	112*	/
CN(C)c1ccc(N2C(=O)CC(Sc3ccccc3C(=O)O)C2=O)cc1 (stereo not drawn)	-5	0	-38	-1	52*	-2
Cc1ccc(S(=O)(=O)N2CCN(S(=O)(=O)N3CCCCCC3)CC2)cc1	0	5	-13	1	-13	8
CC(NC(=O)C(=O)NCCCn1ccnc1)c1ccccc1 (stereo not drawn)	0	0	320*	0	-6	14
COc1ccc(-n2cc(CNCc3cnc4ccccn34)c(-c3cccc(F)c3)n2)cc1	-3	23	5	-2	16	-8
Nc1cccc2c1C(=O)N(C(=O)/C=C/c1cccc(Br)c1)C2=O	4.8*	/	/	0	5	8
O=C(Nc1ccc(Br)cc1)C(c1ccccc1)c1ccccc1	-1	1	801*	-1	5	2
Cc1cccnc1N1C(=O)c2ccc(C(=O)O)cc2C1=O	0	0	-4	-1	-49	-13
COc1ccc(CC(=O)NCC2(c3ccc(OC)c(OC)c3)CCCC2)cc1	0	9	-6	-1	-11	5
c1ccc(C(Cc2nc(-c3cccnc3)no2)c2ccccc2)cc1	0	18	16	-2	17	-16
CN(C)CCCN(C(=O)CCOc1ccccc1)c1nc2c(F)cccc2s1	-2	/	/	-2	52*	-6
Cn1c(Cc2cccs2)nnc1SCC(=O)Nc1ccc(F)cc1F	/	11	-7	/	/	7
Cc1cc(C)c(NS(=O)(=O)c2ccc(NC(=O)/C=C/C(=O)O)cc2)c(C)c1	-2	-7	-2	-2	51*	2
COc1ccc(C2(CNC(=O)Cc3ccc(OC)c(OC)c3)CCOCC2)cc1	-3	17	118	-3	25*	29
CCOC(=O)C1CCCN(C(=O)c2cc(-c3ccncc3)nc3ccccc23)C1 (stereo not drawn)	/	15	79	/	/	-10
C1CN(CC23CC4CC(CC(C4)C2)C3)CCO1	0	12	344*	0	38	-18
CC(=O)c1cnc2nc(SCc3cccc(C)c3)nn2c1C	0	21	11	2	8	-20
Cc1cc(OCC(=O)NC2CCN(Cc3ccccc3)CC2)c2c(C)cc(=O)oc2c1	-5	5	-2	9.3*	3	-1
CC(C)c1nc2sc3c(=O)[nH]cnc3c2c2c1CCC2	0	0	-1	1	46	-10
COc1cccc(CNC(=O)c2cccc(S(=O)(=O)N3CCN(C)CC3)c2)c1	-2	11	3	0	6	7
COC(=O)c1sccc1NC(=O)C1CC(C)=C(C)CC1C(=O)O (stereo not drawn)	0	7	15	8.4*	29	-1
O=C(NCc1cccs1)C1CCCN(c2nc3ccccc3o2)C1 (stereo not drawn)	4.8*	15	2	1	19	19
SMILES	IMP-1 inhibitor	NLRP3 yeast inh	Mot1-301 SUMO	VIM-2 inhibitor	NALP1 yeast inh	PolyA inhibitor
CCOC(=O)C1CCN(S(=O)(=O)c2ccc3[nH]c(=O)oc3c2)CC1	-3	9	-2	-4	40*	14
COCCCNC(=O)CSc1nc2cc(C(=O)NCCOC)ccc2c(=O)n1Cc1ccc2c(c1)OCO2	-3	21	-7	-1	-3	-10
O=C(O)CCC(=O)N1N=C(c2ccc(Br)cc2)CC1c1cccs1 (stereo not drawn)	-3	-8	2	7.9*	5	0
Cc1ccc(S(=O)(=O)NC(=O)c2ccc(-c3ccc(C)c4ccccc34)o2)cc1	4.7*	-10	6	-4	19	16
O=C(COC(=O)C1CC(O)CN1S(=O)(=O)c1ccccc1[N+](=O)[O-])c1ccc[nH]1 (stereo not drawn)	/	12	-12	/	/	/
O=C(NCc1ccccc1)NC(=O)c1ccncc1	-2	4	16	0	5	-1
CC(=O)Nc1ccc(C(=O)OCC(=O)NCc2ccccc2)cc1	0	10	-3	0	4	2
Cc1ccc(NC(=O)C/C(N)=N/O)cc1C	-3	12	11	-2	5	-7
Cc1ccc(NC(=O)C(CC(C)C)NC(N)=O)cc1 (stereo not drawn)	-3	15	6	-3	22	14
Cc1ccc(Cl)c(OCCN2CCCC(C)C2)c1 (stereo not drawn)	0	26	538*	-2	37	-52
CCCn1c2ccccc2c2nnc(SCC(=O)Nc3ncccn3)nc21	0	19	-18	2	5	-10
CCCOc1ccc(CSCCNC(=S)Nc2ccccc2)cc1	-4	35	-18	-2	16	-19
CN(C)c1ccc(NC(=O)CN2CCC(O)(c3ccccc3)CC2)cc1	-4	-4	/	-1	29*	5
CCOc1ccc(C2C(C#N)=C(N)Oc3nc[nH]c(=O)c32)cc1OC (stereo not drawn)	-2	-15	334*	0	-18	21
COc1ccc(C2=NS(=O)(=O)N(C)C(C(=O)N3CCCCC3C)=C2)cc1 (stereo not drawn)	-5	16	-7	-3	13	0
C=CCc1cccc(CNc2c(C)n(C)n(-c3ccccc3)c2=O)c1O	1	-2	-6	-3	8	4
Cc1ccc(S(=O)(=O)N2CCOCC2)cc1C(=O)N1CCN(c2ccc(C(F)(F)F)cn2)CC1	/	9	-10	/	/	/
COc1ccc(S(=O)(=O)N2CCCC(C(=O)NCCN3CCOCC3)C2)cc1C (stereo not drawn)	-1	-13	318*	-1	9	-4
C=CCc1cccc(CNc2c(C)cc(C)cc2C)c1O	0	11	387*	-1	1	/
CCN1CCN(C(=O)CCNC(=O)Cn2ccc3ccccc3c2=O)CC1	-2	-5	16	-7	2	-30
COc1ccc(S(N)(=O)=O)cc1-c1nnc2c3ccccc3c(C)nn12	-2	-1	304*	1	/	-4
Cc1ccc(CN2CCNC(=O)C2CC(=O)NC2CCCCCC2)cc1 (stereo not drawn)	-2	19	0	-3	7	17
Cc1noc(C)c1COC(=O)[C@@H](NC(=O)c1ccccc1)C(C)C	-3	16	/	-4	24*	-11
COc1ccc(S(=O)(=O)Nc2ccc(C(N)=O)cc2)cc1C(=O)N1CCCCCC1	-5	1	4	-2	34	5
Cc1nccc(-c2cc(-c3ccc(Cl)cc3Cl)no2)n1	0	24	328*	0	-1	9
